Converted amounts (≈) assume the structure as drawn. The source made the active and inactive calls. The rule behind the calls is not given here.
Assays:
Staphylococcus aureus [1] = assay: Inhibition of DNA synthesis in Staphylococcus aureus CB190 assessed as decrease in [methyl-3H]thymidine incorporation at 0.032 ug/ml; format: functional, organism-based
Staphylococcus aureus [2] = assay: Antimicrobial activity against Staphylococcus aureus CB370 harboring rpoB H481Y mutant gene; format: functional
Staphylococcus aureus [3] = assay: Antimicrobial activity against rifampin-sensitive Staphylococcus aureus CB190 harboring rpoB N474K mutant gene by broth microdilution method; format: functional
In short: (§1)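 CLSI broth microdilution MIC in cation-adjusted Mueller-Hinton (MHII) broth supplemented with 0.002% (vol/vol) polysorbate 80, included to limit compound loss to plastic surfaces.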

Staphylococcus aureus [4] = assay: Inhibition of protein synthesis in quinolone-resistant Staphylococcus aureus CB814 harboring gyrA S84L and parC S80F mutant genes assessed as decrease in L-[3,4,5-3H]leucine incorporation at 0.032 ug/ml; format: functional, organism-based
In short: (§2)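 Time-course radiolabel incorporation in S. aureus cultures with test agent. Precursors: [methyl-3H]thymidine (DNA), [5,6-3H]uridine (RNA), L-[3,4,5-3H]leucine (protein), [2,3-3H]D-alanine (cell wall). At each time point, incorporation with agent is expressed relative to the DMSO-treated control culture as percent incorporation. Time-zero incorporation is set to 100%.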

[5] = Inhibition of Staphylococcus aureus RpoB H481Y mutant
In short: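 Recombinant S. aureus σA RNA polymerase holoenzyme carrying RpoB H481Y. Single-round transcription of the pGL2B-T7A1-G-less template. The 272-nt G-less RNA product is quantified by gel electrophoresis. IC50 is the concentration that inhibits 50% of product formed without inhibitor.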

Staphylococcus aureus [6] = assay: Antimicrobial activity against Staphylococcus aureus CB814 harboring […] and parC S80F mutant genes; format: functional
Staphylococcus aureus [7] = assay: Antimicrobial activity against Staphylococcus aureus CB1884; format: functional
Staphylococcus aureus [8] = assay: Antimicrobial activity against rifampin-sensitive Staphylococcus aureus CB190 by broth microdilution method; format: functional; in short: as §1
Staphylococcus aureus [9] = assay: Inhibition of RNA synthesis in Staphylococcus aureus CB190 assessed as decrease in [5,6-3H]uridine incorporation at 0.032 ug/ml; format: functional, organism-based
Staphylococcus aureus [10] = assay: Antimicrobial activity against Staphylococcus aureus CB808 harboring quinolone-resistant parC S80F mutant gene by broth microdilution method; format: functional; in short: as §1
Staphylococcus aureus [11] = assay: Inhibition of DNA synthesis in rifamycin-resistant Staphylococcus aureus CB370 harboring rpoB H481Y mutant gene assessed as [methyl-3H]thymidine incorporation at 0.032 ug/ml; format: functional, organism-based
In short: (§3)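 Macromolecular synthesis time course in S. aureus, measuring incorporation of [methyl-3H]thymidine (DNA), [5,6-3H]uridine (RNA) or [2,3-3H]D-alanine (cell wall). At each time point, incorporation is expressed as percent of the DMSO-treated control culture. Incorporation at time zero is set to 100%.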

Staphylococcus aureus [12] = assay: Antimicrobial activity against Staphylococcus aureus CB814 harboring fluoroquinolone-resistant gyrA S84L and parC S80F mutant genes by broth microdilution method; format: functional; in short: as §1
Staphylococcus aureus [13] = assay: Antimicrobial activity against Staphylococcus aureus CB815 harboring rpoB H481Y, gyrA S84L and parC S80F mutant genes by broth microdilution method
Staphylococcus aureus [14] = assay: Inhibition of cell wall synthesis in rifamycin-resistant Staphylococcus aureus CB370 harboring rpoB H481Y mutant gene assessed as [2,3-3H]D-alanine incorporation at 0.032 ug/ml; format: functional, organism-based; in short: as §3
Staphylococcus aureus [15] = assay: Antimicrobial activity against Staphylococcus aureus CB1887 harboring rpoB R484H, L520 deficient gyrA, […], R236 duplicated parC and parC H103Y mutant genes selected after ABT-719 exposure for 20 days; format: functional; conditions: CB1887, 480 h
Staphylococcus aureus [16] = assay: Inhibition of RNA synthesis in quinolone-resistant Staphylococcus aureus CB814 harboring gyrA S84L and parC S80F mutant genes assessed as decrease in [5,6-3H]uridine incorporation at 0.032 ug/ml; format: functional, organism-based; in short: as §3
Staphylococcus aureus [17] = assay: Antimicrobial activity against Staphylococcus aureus CB815 harboring rpoB H481Y, gyrA […] and parC S80F mutant genes; format: functional
Staphylococcus aureus [18] = assay: Antimicrobial activity against Staphylococcus aureus CB1952 harboring rpoB S486L, gyrA […], gyrA E88Q, gyrA G532S, parC S80F, parC E84L mutant genes selected after CBR-2092 exposure for 21 days; format: functional; conditions: CB1952, 504 h
Staphylococcus aureus [19] = assay: Antimicrobial activity against rifampin-sensitive Staphylococcus aureus CB190 harboring rpoB Q468K mutant gene by broth microdilution method; format: functional; in short: as §1
Staphylococcus aureus [20] = assay: Inhibition of cell wall synthesis in Staphylococcus aureus CB190 assessed as decrease in [2,3-3H]D-alanine incorporation at 0.032 ug/ml; format: functional, organism-based
Staphylococcus aureus [21] = assay: Antimicrobial activity against rifampin-sensitive Staphylococcus aureus CB190 harboring rpoB H481Y mutant gene by broth microdilution method; format: functional; in short: as §1
Staphylococcus aureus [22] = assay: Antimicrobial activity against Staphylococcus aureus CB812 harboring rpo B H481Y and gyrA S84L mutant genes by broth microdilution method; format: functional; in short: as §1
[23] = Inhibition of Staphylococcus aureus wild-type RNA polymerase RpoB
In short: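 Recombinant S. aureus σA RNA polymerase holoenzyme in a single-round transcription assay using the pGL2B-T7A1-G-less template. The 272-nucleotide G-less RNA product was quantified by gel electrophoresis. IC50 is the concentration halving the product formed without test agent.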

Staphylococcus aureus [24] = assay: Inhibition of protein synthesis in rifamycin-resistant Staphylococcus aureus CB370 harboring rpoB H481Y mutant gene assessed as L-[3,4,5-3H]leucine incorporation at 0.032 ug/ml; format: functional, organism-based; in short: as §2
Staphylococcus aureus [25] = assay: Inhibition of protein synthesis in Staphylococcus aureus CB190 assessed as decrease in L-[3,4,5-3H]leucine incorporation at 0.032 ug/ml; format: functional, organism-based
Staphylococcus aureus [26] = assay: Antimicrobial activity against rifampin-sensitive Staphylococcus aureus CB190 harboring rpoB D471G mutant gene by broth microdilution method; format: functional; in short: as §1
Staphylococcus aureus [27] = assay: Antimicrobial activity against Staphylococcus aureus CB811 harboring quinolone-resistant gyrA S84L mutant gene by broth microdilution method; format: functional; in short: as §1
Staphylococcus aureus [28] = assay: Antimicrobial activity against rifampin-sensitive Staphylococcus aureus CB190 harboring rpoB E473 mutant gene by broth microdilution method; format: functional; in short: as §1
Staphylococcus aureus [29] = assay: Inhibition of DNA synthesis in quinolone-resistant Staphylococcus aureus CB814 harboring gyrA S84L and parC S80F mutant genes assessed as decrease in [methyl-3H]thymidine incorporation at 0.032 ug/ml; format: functional, organism-based; in short: as §3
Staphylococcus aureus [30] = assay: Antimicrobial activity against rifampin-sensitive Staphylococcus aureus CB190 harboring rpoB Q468L mutant gene by broth microdilution method; format: functional; in short: as §1
Staphylococcus aureus [31] = assay: Antimicrobial activity against rifampin-sensitive Staphylococcus aureus CB190 harboring rpoB D471Y mutant gene by broth microdilution method; format: functional; in short: as §1
Staphylococcus aureus [32] = assay: Antimicrobial activity against rifampin-sensitive Staphylococcus aureus CB190 harboring rpo BH481D mutant gene by broth microdilution method; format: functional; in short: as §1
Staphylococcus aureus [33] = assay: Antimicrobial activity against Staphylococcus aureus CB370 harboring rifampin-resistant rpoB H481Y mutant gene by broth microdilution method; format: functional; in short: as §1
Staphylococcus aureus [34] = assay: Antimicrobial activity against Staphylococcus aureus CB190 by broth microdilution method; format: functional
Staphylococcus aureus [35] = assay: Antimicrobial activity against Staphylococcus aureus CB809 harboring rpoB H481Y and parC S80F mutant genes by broth microdilution method
Staphylococcus aureus [36] = assay: Antimicrobial activity against Staphylococcus aureus CB1947 harboring rpoB H481Y, gyrA S84L, E697 deficient gyrA, parC G167V mutant genes selected after CBR-2092 exposure for 20 days; conditions: CB1947, 480 h
Staphylococcus aureus [37] = assay: Inhibition of RNA synthesis in rifamycin-resistant Staphylococcus aureus CB370 harboring rpoB H481Y mutant gene assessed as [5,6-3H]uridine incorporation at 0.032 ug/ml; format: functional, organism-based; in short: as §3
Staphylococcus aureus [38] = assay: Antimicrobial activity against rifampin-sensitive Staphylococcus aureus CB190 harboring rpoB H481N mutant gene by broth microdilution method; format: functional; in short: as §1
Staphylococcus aureus [39] = assay: Antimicrobial activity against rifampin-sensitive Staphylococcus aureus CB190 harboring rpoB A477V mutant gene by broth microdilution method; format: functional; in short: as §1
Staphylococcus aureus [40] = assay: Antimicrobial activity against Staphylococcus aureus CB1954 harboring rpoB H481Y, gyrA S84L, K809 deficient gyrA, parC S80F, parC A523D mutant genes selected after CBR-2092 exposure for 7 days; format: functional; conditions: CB1954, 168 h; in short: as §1
Staphylococcus aureus [41] = assay: Inhibition of cell wall synthesis in quinolone-resistant Staphylococcus aureus CB814 harboring gyrA S84L and parC S80F mutant genes assessed as decrease in [2,3-3H]D-alanine incorporation at 0.032 ug/ml; format: functional, organism-based; in short: as §3
Staphylococcus aureus [42] = assay: Antimicrobial activity against Staphylococcus aureus CB1953 harboring rpoB H481Y, gyrA S84L, gyrA V598I, parC S80F, parC R570H mutant genes selected after CBR-2092 exposure for 7 days; format: functional; conditions: CB1953, 168 h
Staphylococcus aureus [43] = assay: Antimicrobial activity against rifampin-sensitive Staphylococcus aureus CB190 harboring rpoB H472 mutant gene by broth microdilution method; format: functional; in short: as §1

## CO[C@H]1/C=C/O[C@@]2(C)Oc3c(C)c(O)c4c(O)c(c(/C=N/N5CCN(C)CC5)c(O)c4c3C2=O)NC(=O)/C(C)=C\C=C\[C@H](C)[C@H](O)[C@@H](C)[C@@H](O)[C@@H](C)[C@H](OC(C)=O)[C@@H]1C [RIFAMPIN]
Staphylococcus aureus [1]
  Activity: Active
Staphylococcus aureus [2]
  MIC: > 250 µg/mL
Staphylococcus aureus [3]
  MIC: 2 µg/mL (≈ 2.43 µM)
Staphylococcus aureus [4]
  Activity: Active
[5]
  IC50: > 25 µM
Staphylococcus aureus [6]
  MIC: 0.008 µg/mL (≈ 0.00972 µM)
Staphylococcus aureus [7]
  MIC: > 250 µg/mL
Staphylococcus aureus [8]
  MIC: 8 ng/mL (≈ 0.00972 µM)
Staphylococcus aureus [9]
  Activity: Active
Staphylococcus aureus [10]
  MIC: 8 ng/mL (≈ 0.00972 µM)
Staphylococcus aureus [11]
  Activity: inactive
Staphylococcus aureus [12]
  MIC: 8 ng/mL (≈ 0.00972 µM)
Staphylococcus aureus [13]
  MIC: > 250 µg/mL
Staphylococcus aureus [14]
  Activity: inactive
Staphylococcus aureus [15]
  MIC: > 250 µg/mL
Staphylococcus aureus [16]
  Activity: Active
Staphylococcus aureus [17]
  MIC: > 125 µg/mL
Staphylococcus aureus [18]
  MIC: > 250 µg/mL
Staphylococcus aureus [19]
  MIC: > 64 µg/mL
Staphylococcus aureus [20]
  Activity: Active
Staphylococcus aureus [21]
  MIC: > 64 µg/mL
Staphylococcus aureus [22]
  MIC: > 250 µg/mL
[23]
  IC50: 15 nM
Staphylococcus aureus [24]
  Activity: inactive
Staphylococcus aureus [25]
  Activity: Active
Staphylococcus aureus [26]
  MIC: 0.25 µg/mL (≈ 0.304 µM)
Staphylococcus aureus [27]
  MIC: 8 ng/mL (≈ 0.00972 µM)
Staphylococcus aureus [28]
  MIC: 8 µg/mL (≈ 9.72 µM)
Staphylococcus aureus [29]
  Activity: Active
Staphylococcus aureus [30]
  MIC: > 64 µg/mL
Staphylococcus aureus [31]
  MIC: 16 µg/mL (≈ 19.4 µM)
Staphylococcus aureus [32]
  MIC: > 64 µg/mL
Staphylococcus aureus [33]
  MIC: > 250 µg/mL
Staphylococcus aureus [34]
  MIC: 8 ng/mL (≈ 0.00972 µM)
Staphylococcus aureus [35]
  MIC: > 250 µg/mL
Staphylococcus aureus [36]
  MIC: > 250 µg/mL
Staphylococcus aureus [37]
  Activity: inactive
Staphylococcus aureus [38]
  MIC: 2 µg/mL (≈ 2.43 µM)
Staphylococcus aureus [39]
  MIC: 1 µg/mL (≈ 1.22 µM)
Staphylococcus aureus [40]
  MIC: > 125 µg/mL
Staphylococcus aureus [41]
  Activity: Active
Staphylococcus aureus [42]
  MIC: > 125 µg/mL
Staphylococcus aureus [43]
  MIC: 32 µg/mL (≈ 38.9 µM)

## CCBr [BROMOETHANE]
Staphylococcus aureus [2]
  MIC: 4 µg/mL (≈ 36.7 µM)
Staphylococcus aureus [6]
  MIC: 4 µg/mL (≈ 36.7 µM)
Staphylococcus aureus [7]
  MIC: 2 µg/mL (≈ 18.4 µM)
Staphylococcus aureus [17]
  MIC: 4 µg/mL (≈ 36.7 µM)
Staphylococcus aureus [18]
  MIC: 4 µg/mL (≈ 36.7 µM)
Staphylococcus aureus [36]
  MIC: 4 µg/mL (≈ 36.7 µM)
Staphylococcus aureus [40]
  MIC: 4 µg/mL (≈ 36.7 µM)
Staphylococcus aureus [42]
  MIC: 4 µg/mL (≈ 36.7 µM)
